Results taken from ChEMBL document CHEMBL1121991, “4-Aroyl-1,3-dihydro-2H-imidazol-2-ones, a new class of cardiotonic agents” (1982).

How the values were obtained:
Canis familiaris [1] = experiment: Pharmacological activity for Blood pressure, -20% in anesthetized dog was determined after intravenous administration; format: functional, Canis lupus familiaris
How it was run: (§1)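 Anesthetized dogs; contractile force recorded by a left-ventricular Walton-Brodie strain gauge arch, heart rate from lead II EKG, plus blood pressure. Stabilized at least 30 min, then at least three iv doses given, one compound per animal, with return to basal between doses. Doses for +30% force, +15% rate and −20% BP were extrapolated from dose-response curves; geometric mean where repeated.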

Canis familiaris [2] = experiment: Pharmacological activity for heart rate +15% in anesthetized dog was determined after intravenous administration; format: functional, Canis lupus familiaris; how it was run: as §1
Canis familiaris [3] = experiment: Pharmacological activity for Contractile force, +30% in anesthetized dog was determined after intravenous administration; format: functional, Canis lupus familiaris; how it was run: as §1
Canis familiaris [4] = experiment: The change in cardiac contractile force was determined after 0.1 ug/kg iv administration in dog.; format: functional, Canis lupus familiaris, Heart
How it was run: (§2)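 Anesthetized dogs: a Walton-Brodie strain gauge arch sutured to the left ventricle recorded contractile force, and blood pressure was recorded, after at least 30 min stabilization. Isoproterenol 0.1 μg/kg iv was given to controls or to dogs pretreated with propranolol 0.5 mg/kg iv. The value is the % change from pre-dose control; N = 6 per group; means ± SE; Student's t test.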

Canis familiaris [5] = experiment: The change in mean arterial blood pressure was determined after 0.1 ug/kg iv administration in dog.; format: functional, Canis lupus familiaris; how it was run: as §2
Canis familiaris [6] = experiment: The heart rate was determined after 1.0 mg/kg administration with 20 mg/kg pentobarbital in the dog heart-lung preparation.; format: functional, Canis lupus familiaris
How it was run: (§3)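 Isolated dog heart-lung preparation from mongrel dogs of either sex (11–19 kg), anesthetized with sodium pentobarbital 35 mg/kg iv. A strain gauge arch on the right ventricle recorded contractile force, EKG lead II gave heart rate, a left atrial cannula and transducer gave LAP, and an extracorporeal flow meter gave aortic flow. Failure was induced by adding pentobarbital to the blood reservoir, then compound was added to the reservoir; readings at 10 min. Five preparations; means ± SE; ANOVA.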

Canis familiaris [7] = experiment: The cardiac contractile force was determined after 1.0 mg/kg administration with 20 mg/kg pentobarbital in the dog heart-lung preparation.; format: functional, Canis lupus familiaris; how it was run: as §3
Canis familiaris [8] = experiment: The cardiac output was determined after 1.0 mg/kg administration with 20 mg/kg pentobarbital in the dog heart-lung preparation.; format: functional, Canis lupus familiaris; how it was run: as §3
Canis familiaris [9] = experiment: The left atrial pressure was determined after 1.0 mg/kg administration with 20 mg/kg pentobarbital in the dog heart-lung preparation.; format: functional, Canis lupus familiaris, Cardiac atrium; how it was run: as §3
Canis familiaris [10] = experiment: The stroke volume was determined after 1.0 mg/kg administration with 20 mg/kg pentobarbital in the dog heart-lung preparation.; format: functional, Canis lupus familiaris; how it was run: as §3
Canis familiaris [11] = experiment: The stroke work was determined after 1.0 mg/kg administration with 20 mg/kg pentobarbital in the dog heart-lung preparation.; format: functional, Canis lupus familiaris; how it was run: as §3

CCc1[nH]c(O)nc1C(=O)c1ccc(SC)cc1
Equieffective dose (Canis familiaris [1]): 0.28 mg/kg
Equieffective dose (Canis familiaris [2]): 0.54 mg/kg
Equieffective dose (Canis familiaris [3]): 0.07 mg/kg

Cc1[nH]c(O)nc1C(=O)c1ccc(O)cc1
Equieffective dose (Canis familiaris [1]): 2.6 mg/kg
Equieffective dose (Canis familiaris [2]): 1.3 mg/kg
Equieffective dose (Canis familiaris [3]): 0.25 mg/kg

COc1ccc(C(=O)c2c(C)n(C)c(=O)n2C)cc1
Equieffective dose (Canis familiaris [1]): 2.6 mg/kg
Equieffective dose (Canis familiaris [2]): >10 mg/kg
Equieffective dose (Canis familiaris [3]): 4.7 mg/kg

Cc1[nH]c(O)nc1C(=O)c1ccc(Cl)c(Cl)c1
Equieffective dose (Canis familiaris [1]): 2.1 mg/kg
Equieffective dose (Canis familiaris [2]): 4 mg/kg
Equieffective dose (Canis familiaris [3]): 0.7 mg/kg

Cc1[nH]c(O)nc1C(=O)c1cccs1
Equieffective dose (Canis familiaris [1]): 2.5 mg/kg
Equieffective dose (Canis familiaris [2]): 5.4 mg/kg
Equieffective dose (Canis familiaris [3]): 0.28 mg/kg

O=C(c1c[nH]c(O)n1)c1cccs1
Equieffective dose (Canis familiaris [1]): 3.7 mg/kg
Equieffective dose (Canis familiaris [2]): >10 mg/kg
Equieffective dose (Canis familiaris [3]): 0.72 mg/kg

Cc1[nH]c(O)nc1C(=O)c1ccccc1O
Equieffective dose (Canis familiaris [1]): 4.5 mg/kg
Equieffective dose (Canis familiaris [2]): >10 mg/kg
Equieffective dose (Canis familiaris [3]): 3.28 mg/kg

COc1ccc(C(=O)c2nc(O)n(C)c2C)cc1
Equieffective dose (Canis familiaris [1]): >10 mg/kg
Equieffective dose (Canis familiaris [2]): >10 mg/kg
Equieffective dose (Canis familiaris [3]): >10 mg/kg

COc1ccc(C(=O)c2[nH]c(O)nc2C)cc1OC
Equieffective dose (Canis familiaris [1]): 2 mg/kg
Equieffective dose (Canis familiaris [2]): 1.05 mg/kg
Equieffective dose (Canis familiaris [3]): 0.4 mg/kg

Cc1nc(O)[nH]c1C(=O)c1ccc(N(C)C)cc1
Equieffective dose (Canis familiaris [1]): >3 mg/kg
Equieffective dose (Canis familiaris [2]): 2.2 mg/kg
Equieffective dose (Canis familiaris [3]): 0.36 mg/kg

Cc1[nH]c(O)nc1C(=O)c1ccc(N2CCCC2)cc1
Equieffective dose (Canis familiaris [1]): 4.5 mg/kg
Equieffective dose (Canis familiaris [2]): 8.5 mg/kg
Equieffective dose (Canis familiaris [3]): >10 mg/kg

Cc1[nH]c(O)nc1C(=O)c1ccccc1
Equieffective dose (Canis familiaris [1]): 2.55 mg/kg
Equieffective dose (Canis familiaris [2]): 1.55 mg/kg
Equieffective dose (Canis familiaris [3]): 0.23 mg/kg

CC(=O)n1c(C)c(C(=O)c2ccccc2)n(C(C)=O)c1=O
Equieffective dose (Canis familiaris [1]): 6.5 mg/kg
Equieffective dose (Canis familiaris [2]): >10 mg/kg
Equieffective dose (Canis familiaris [3]): 3 mg/kg

Cc1[nH]c(O)nc1C(=O)c1ccc(N2CCOCC2)cc1
Equieffective dose (Canis familiaris [1]): 6.4 mg/kg
Equieffective dose (Canis familiaris [2]): >10 mg/kg
Equieffective dose (Canis familiaris [3]): 1.2 mg/kg

O=C(c1ccccc1)c1c[nH]c(O)n1
Equieffective dose (Canis familiaris [1]): 4.4 mg/kg
Equieffective dose (Canis familiaris [2]): 4 mg/kg
Equieffective dose (Canis familiaris [3]): 3.91 mg/kg

Cc1[nH]c(O)nc1C(=O)c1ccc(N2CCCCC2)cc1
Equieffective dose (Canis familiaris [1]): >10 mg/kg
Equieffective dose (Canis familiaris [2]): >10 mg/kg
Equieffective dose (Canis familiaris [3]): >10 mg/kg

CCc1[nH]c(O)nc1C(=O)c1ccc(OC)c(OC)c1
Equieffective dose (Canis familiaris [1]): 2.35 mg/kg
Equieffective dose (Canis familiaris [2]): >3 mg/kg
Equieffective dose (Canis familiaris [3]): 0.18 mg/kg

CCc1[nH]c(O)nc1C(=O)c1ccc(OC)cc1
Equieffective dose (Canis familiaris [1]): 0.62 mg/kg
Equieffective dose (Canis familiaris [2]): 0.23 mg/kg
Equieffective dose (Canis familiaris [3]): 0.15 mg/kg

Cc1[nH]c(O)nc1C(=O)c1ccc(Cl)cc1
Equieffective dose (Canis familiaris [1]): 0.29 mg/kg
Equieffective dose (Canis familiaris [2]): 4 mg/kg
Equieffective dose (Canis familiaris [3]): 0.18 mg/kg

CCCc1[nH]c(O)nc1C(=O)c1ccc(SC)cc1
Equieffective dose (Canis familiaris [1]): 2.3 mg/kg
Equieffective dose (Canis familiaris [2]): 3 mg/kg
Equieffective dose (Canis familiaris [3]): 1.13 mg/kg

Cc1c(C(=O)c2ccc(N(C)C)cc2)n(C(=O)C(C)C)c(=O)n1C(=O)C(C)C
Equieffective dose (Canis familiaris [1]): >10 mg/kg
Equieffective dose (Canis familiaris [2]): >10 mg/kg
Equieffective dose (Canis familiaris [3]): 2.45 mg/kg

CSc1ccc(C(=O)c2c[nH]c(O)n2)cc1
Equieffective dose (Canis familiaris [2]): 1.05 mg/kg
Equieffective dose (Canis familiaris [3]): 0.5 mg/kg

Cc1[nH]c(O)nc1C(=O)c1ccc(F)cc1
Equieffective dose (Canis familiaris [1]): 1.03 mg/kg
Equieffective dose (Canis familiaris [2]): >3 mg/kg
Equieffective dose (Canis familiaris [3]): 0.38 mg/kg

Cc1[nH]c(O)nc1C(=O)c1ccccc1Cl
Equieffective dose (Canis familiaris [1]): 2.1 mg/kg
Equieffective dose (Canis familiaris [2]): 2.2 mg/kg
Equieffective dose (Canis familiaris [3]): 0.48 mg/kg

COc1ccc(C(=O)c2c[nH]c(O)n2)cc1
Equieffective dose (Canis familiaris [1]): 3.1 mg/kg
Equieffective dose (Canis familiaris [2]): 1.85 mg/kg
Equieffective dose (Canis familiaris [3]): 0.78 mg/kg

Cc1[nH]c(O)nc1C(=O)c1ccco1
Equieffective dose (Canis familiaris [1]): 0.72 mg/kg
Equieffective dose (Canis familiaris [2]): 3.3 mg/kg
Equieffective dose (Canis familiaris [3]): 1.05 mg/kg

O=C(c1c[nH]c(O)n1)c1ccco1
Equieffective dose (Canis familiaris [1]): 4.2 mg/kg
Equieffective dose (Canis familiaris [2]): 4.3 mg/kg
Equieffective dose (Canis familiaris [3]): 1.84 mg/kg

CCc1[nH]c(O)nc1C(=O)c1cccs1
Equieffective dose (Canis familiaris [1]): 1.6 mg/kg
Equieffective dose (Canis familiaris [2]): 1.45 mg/kg
Equieffective dose (Canis familiaris [3]): 0.41 mg/kg

Cc1nc(O)[nH]c1C(=O)c1ccc(N2CCN(C)CC2)cc1
Equieffective dose (Canis familiaris [1]): >10 mg/kg
Equieffective dose (Canis familiaris [2]): 9.1 mg/kg
Equieffective dose (Canis familiaris [3]): >10 mg/kg

CC(=O)n1c(C)c(C(=O)c2ccc(N(C)C)cc2)n(C(C)=O)c1=O
Equieffective dose (Canis familiaris [1]): >3 mg/kg
Equieffective dose (Canis familiaris [2]): >3 mg/kg
Equieffective dose (Canis familiaris [3]): 0.36 mg/kg

CC(=O)n1c(C)c(C(=O)c2ccc(F)cc2)n(C(C)=O)c1=O
Equieffective dose (Canis familiaris [1]): 2.5 mg/kg
Equieffective dose (Canis familiaris [2]): >8 mg/kg
Equieffective dose (Canis familiaris [3]): 1 mg/kg

CSc1ccc(C(=O)c2[nH]c(=O)[nH]c2C)cc1 [ENOXIMONE]
Equieffective dose (Canis familiaris [1]): 0.55 mg/kg
Equieffective dose (Canis familiaris [2]): 1.5 mg/kg
Equieffective dose (Canis familiaris [3]): 0.12 mg/kg

CC(C)NCC(O)c1ccc(O)c(O)c1 (stereo not drawn) [ISOPROTERENOL]
Change (Canis familiaris [4]): 133%
Change (Canis familiaris [5]): -27%

CCCC(C)C1(CC)C(=O)NC(=O)NC1=O (stereo not drawn) [PENTOBARBITAL]
Heart rate (Canis familiaris [6]): 133 beats min-1
Cardiac contractile force (Canis familiaris [7]): 32.2 g
Cardiac output (Canis familiaris [8]): 613 mL/min
Left atrial pressure (Canis familiaris [9]): 12.1 mmHg
Stroke volume (Canis familiaris [10]): 4.6 mL
Stroke work (Canis familiaris [11]): 3 g
